pIC50: −log10 of the molar value.
Tests used:
[1] = target: T1, Beta-secretase 1 (Homo sapiens, UniProt P56817); assay: Inhibition of human BACE1 (1 to 460 residues) expressed in baculovirus expression system at 10 uM using Rh-EVNLDAEFK-quencher as substrate after 90 mins by FRET assay
How it was run: (§1)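 FRET kit assay, manufacturer's protocol with small modifications. Compounds were taken from DMSO stocks and diluted in assay buffer (50 mM sodium acetate, pH 4.5). Substrate and compound were mixed, then enzyme (1 U/mL) was added to start the reaction. After about 90 min at room temperature, 2.5 M sodium acetate stop solution was added. Read-out was fluorescence at Ex 545/Em 585 nm. Triplicate wells, 3–4 independent experiments, mean ± SEM; OM99 served as reference inhibitor.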

[2] = target: T1, Beta-secretase 1; assay: Inhibition of human BACE1 (1 to 460 residues) expressed in baculovirus expression system at 50 uM using Rh-EVNLDAEFK-quencher as substrate after 90 mins by FRET assay; how it was run: as §1
[3] = target: T1, Beta-secretase 1; assay: Inhibition of human BACE1 (1 to 460 residues) expressed in baculovirus expression system using Rh-EVNLDAEFK-quencher as substrate after 90 mins by FRET assay
How it was run: as §1, with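 “added.” for “added. Read-out was fluorescence at Ex 545/Em 585 nm.”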

T1 sequence (P56817 whole entry, the tested form may be a part): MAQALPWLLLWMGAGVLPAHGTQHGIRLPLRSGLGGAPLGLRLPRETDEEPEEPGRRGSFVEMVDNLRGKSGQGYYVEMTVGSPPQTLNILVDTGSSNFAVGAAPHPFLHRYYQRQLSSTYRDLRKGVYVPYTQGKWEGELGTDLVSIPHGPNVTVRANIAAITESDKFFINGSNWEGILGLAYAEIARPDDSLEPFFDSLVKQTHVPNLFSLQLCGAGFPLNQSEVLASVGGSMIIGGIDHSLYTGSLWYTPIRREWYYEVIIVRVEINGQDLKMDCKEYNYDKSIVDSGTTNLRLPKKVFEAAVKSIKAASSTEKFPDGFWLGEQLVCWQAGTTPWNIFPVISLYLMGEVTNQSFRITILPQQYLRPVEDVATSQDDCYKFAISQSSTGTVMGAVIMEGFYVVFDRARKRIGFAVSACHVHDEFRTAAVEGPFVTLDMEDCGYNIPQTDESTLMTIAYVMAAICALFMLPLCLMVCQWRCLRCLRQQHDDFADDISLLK

| Structure (SMILES) | inhibition [1] [%] | inhibition [2] [%] | pIC50 [3] |
| --- | --- | --- | --- |
| COc1cc(-c2nc3ccc(Cl)cn3c2NC(C)(C)C)ccc1OCCCN1C(=O)c2ccccc2C1=O | 19.4 | 37.9 |  |
| O=C1c2ccccc2C(=O)N1CCCOc1ccc(-c2nc3ccccn3c2NC2CCCCC2)cc1 | < 10 | < 10 |  |
| CC(C)(C)Nc1c(-c2ccc(OCCCN3C(=O)c4ccccc4C3=O)cc2)nc2ccc(Cl)cn12 | 17.7 | 33 |  |
| O=C1c2ccccc2C(=O)N1CCCOc1ccc(-c2nc3ccc(Br)cn3c2NC2CCCCC2)cc1 | 32.2 | 45.3 |  |
| Cc1cccn2c(NC3CCCCC3)c(-c3ccc(OCCCN4C(=O)c5ccccc5C4=O)cc3)nc12 | 44.4 | 69.4 |  |
| CC(C)(C)Nc1c(-c2ccc(OCCCN3C(=O)c4ccccc4C3=O)cc2)nc2ccc(Br)cn12 | 7.87 | 34.3 |  |
| Cc1ccn2c(NC(C)(C)C)c(-c3ccc(OCCCN4C(=O)c5ccccc5C4=O)cc3)nc2c1 | 24.2 | 18.3 |  |
| Cc1ccn2c(NC3CCCCC3)c(-c3ccc(OCCCN4C(=O)c5ccccc5C4=O)cc3)nc2c1 | 61.3 | 100 | 5.55 |
| Cc1cccc2nc(-c3ccc(OCCCN4C(=O)c5ccccc5C4=O)cc3)c(NC3CCCCC3)n12 | 61.5 | 87.9 | 5.23 |
| COc1cc(-c2nc3ccc(Br)cn3c2NC2CCCCC2)ccc1OCCCN1C(=O)c2ccccc2C1=O | 36.7 | 43.2 |  |
| O=C1c2ccccc2C(=O)N1CCCOc1ccc(-c2nc3ccc(Cl)cn3c2NC2CCCCC2)cc1 | 11.5 | 19.6 |  |
| COc1cc(-c2nc3ccccn3c2NC2CCCCC2)ccc1OCCCN1C(=O)c2ccccc2C1=O | 29.3 | 69.5 |  |
| COc1cc(-c2nc3ccc(Br)cn3c2NC(C)(C)C)ccc1OCCCN1C(=O)c2ccccc2C1=O | 33.2 | 48.7 |  |
| Cc1ccc2nc(-c3ccc(OCCCN4C(=O)c5ccccc5C4=O)cc3)c(NC3CCCCC3)n2c1 | 37.6 | 63.7 | 4.53 |
| COc1cc(-c2nc3ccc(Cl)cn3c2NC2CCCCC2)ccc1OCCCN1C(=O)c2ccccc2C1=O | 26.9 | 88.1 | 4.83 |

Source: ChEMBL document CHEMBL4190277, “Discovery of imidazopyridines containing isoindoline-1,3-dione framework as a new class of BACE1 inhibitors: Design, synthesis and SAR analysis” (Eur J Med Chem, 2017)
